What was measured:
Mus musculus [1] = assay: Iron chelating activity in iron-overloaded BDF1 mouse assessed as transferrin saturation at 40 mg/kg, ip treated from day 8 to 13 after erythrocyte suspension injection on day 1, 3 and 5 relative to control; type: functional; conditions: route intraperitoneal
How it was run: (§1)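 Iron-loaded male BDF1 mice (10 per group) received ip drug daily on days 8-13, with non-loaded and iron-loaded vehicle-treated control groups. On day 15, blood collected by cardiac puncture under Et2O was pooled per group. Percent transferrin saturation was measured with a standard hematologic kit.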

Mus musculus [2] = assay: Iron chelating activity in iron-overloaded BDF1 mouse assessed as iron level in heart at 80 mg/kg, ip treated from day 8 to 13 after erythrocyte suspension injection on day 1, 3 and 5 by atomic absorption spectroscopic analysis; type: functional; conditions: route intraperitoneal
How it was run: (§2)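 Iron-loaded male BDF1 mice (10 per group) given ip drug in EtOH/Tween 80/saline vehicle daily on days 8-13. On day 15, under Et2O, mice were exsanguinated. Organs were washed, frozen, thawed, weighed and homogenized in 0.014 M NaCl made with iron-free water; supernatant iron was measured by AAS, as μg/mouse. Mean ± SD; t test versus iron-loaded vehicle control.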

Mus musculus [3] = assay: Iron chelating activity in iron-overloaded BDF1 mouse assessed as daily urinary iron level at 40 mg/kg, ip treated from day 8 to 13 after erythrocyte suspension injection on day 1, 3 and 5 by atomic absorption spectroscopic analysis; type: functional, Urine; conditions: route intraperitoneal
Mus musculus [4] = assay: Iron chelating activity in iron-overloaded BDF1 mouse assessed as iron level in heart at 40 mg/kg, ip treated from day 8 to 13 after erythrocyte suspension injection on day 1, 3 and 5 by atomic absorption spectroscopic analysis; type: functional; conditions: route intraperitoneal; how it was run: as §2
Mus musculus [5] = assay: Iron chelating activity in iron-overloaded BDF1 mouse assessed as iron level in liver at 40 mg/kg, ip treated from day 8 to 13 after erythrocyte suspension injection on day 1, 3 and 5 by atomic absorption spectroscopic analysis; type: functional; conditions: route intraperitoneal; how it was run: as §2
Mus musculus [6] = assay: Iron chelating activity in iron-overloaded BDF1 mouse assessed as iron level in lung at 40 mg/kg, ip treated from day 8 to 13 after erythrocyte suspension injection on day 1, 3 and 5 by atomic absorption spectroscopic analysis; type: functional; conditions: route intraperitoneal; how it was run: as §2
[7] = Binding affinity to FeSO4 assessed as stability constant at pH 7.5 after 1 hr; type: physicochemical; conditions: pH 7.5, 1 h
Mus musculus [8] = assay: Iron chelating activity in iron-overloaded BDF1 mouse assessed as iron level in spleen at 80 mg/kg, ip treated from day 8 to 13 after erythrocyte suspension injection on day 1, 3 and 5 by atomic absorption spectroscopic analysis; type: functional; conditions: route intraperitoneal; how it was run: as §2
Mus musculus [9] = assay: Iron chelating activity in iron-overloaded BDF1 mouse assessed as iron level in lung at 80 mg/kg, ip treated from day 8 to 13 after erythrocyte suspension injection on day 1, 3 and 5 by atomic absorption spectroscopic analysis; type: functional; conditions: route intraperitoneal; how it was run: as §2
[10] = Iron chelating activity assessed as removal of iron from ferritin after 20 hrs by atomic absorption spectrophotometric analysis; type: physicochemical
How it was run: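 Ferritin holding 1.34 mg total Fe was dialyzed at room temperature against 25.0 mL of 1.00 mM ligand solution. Iron in the dialysate was measured by atomic absorption spectroscopy at 20 h.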

[11] = Iron chelating activity assessed as removal of [59]-Fe from [59]-Fe-labeled transferrin at 1 mM measured per hr by spectrometric analysis; type: physicochemical; conditions: 1000 µM
How it was run: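 About 10^6 cpm of 59Fe-labeled transferrin in 1.0 mL of 0.1 M Hepes (pH 7.00), inside a dialysis sack, dialyzed at room temperature against 25.0 mL of 1.00 mM ligand in the same buffer. Dialysate aliquots of 1.00 mL taken at intervals were gamma-counted (800-1400 keV window). Initial release rates were derived from these counts.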

Mus musculus [12] = assay: Iron chelating activity in iron-overloaded BDF1 mouse assessed as iron level in spleen at 40 mg/kg, ip treated from day 8 to 13 after erythrocyte suspension injection on day 1, 3 and 5 by atomic absorption spectroscopic analysis; type: functional; conditions: route intraperitoneal; how it was run: as §2
[13] = Binding affinity to Fe(NO3)3 assessed as stability constant at pH 7.5 after 1 hr; type: physicochemical; conditions: pH 7.5, 1 h
Mus musculus [14] = assay: Iron chelating activity in iron-overloaded BDF1 mouse assessed as transferrin saturation at 80 mg/kg, ip treated from day 8 to 13 after erythrocyte suspension injection on day 1, 3 and 5 relative to control; type: functional; conditions: route intraperitoneal; how it was run: as §1
Mus musculus [15] = assay: Iron chelating activity in iron-overloaded BDF1 mouse assessed as iron level in liver at 80 mg/kg, ip treated from day 8 to 13 after erythrocyte suspension injection on day 1, 3 and 5 by atomic absorption spectroscopic analysis; type: functional; conditions: route intraperitoneal; how it was run: as §2
Mus musculus [16] = assay: Iron chelating activity in iron-overloaded BDF1 mouse assessed as daily urinary iron level at 80 mg/kg, ip treated from day 8 to 13 after erythrocyte suspension injection on day 1, 3 and 5 by atomic absorption spectroscopic analysis; type: functional, Urine; conditions: route intraperitoneal
Mus musculus [17] = assay: Iron chelating activity in iron-overloaded BDF1 mouse assessed as iron level in liver at 50 mg/kg, ip treated from day 8 to 13 after erythrocyte suspension injection on day 1, 3 and 5 by atomic absorption spectroscopic analysis; type: functional; conditions: route intraperitoneal; how it was run: as §2
Mus musculus [18] = assay: Iron chelating activity in iron-overloaded BDF1 mouse assessed as iron level in lung at 50 mg/kg, ip treated from day 8 to 13 after erythrocyte suspension injection on day 1, 3 and 5 by atomic absorption spectroscopic analysis; type: functional; conditions: route intraperitoneal; how it was run: as §2
Mus musculus [19] = assay: Iron chelating activity in iron-overloaded BDF1 mouse assessed as iron level in spleen at 100 mg/kg, ip treated from day 8 to 13 after erythrocyte suspension injection on day 1, 3 and 5 by atomic absorption spectroscopic analysis; type: functional; conditions: route intraperitoneal; how it was run: as §2
Mus musculus [20] = assay: Iron chelating activity in iron-overloaded BDF1 mouse assessed as daily urinary iron level at 50 mg/kg, ip treated from day 8 to 13 after erythrocyte suspension injection on day 1, 3 and 5 by atomic absorption spectroscopic analysis; type: functional, Urine; conditions: route intraperitoneal
[21] = Binding affinity to Fe(NO3)3 assessed as stability constant at pH 7.4 after 1 hr; type: physicochemical; conditions: pH 7.4, 1 h
How it was run: (§3)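 Continuous-variation (Job) method: iron and ligand solutions diluted after 1 h to 10.00 mL with 50 mM barbital buffer (pH 7.4), all containing 0.100 M KNO3. Visible absorbance at λmax was read at several times to confirm equilibrium. Absorbance was plotted against metal/(metal + ligand) to give the stoichiometry and minimum stability constant.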

Mus musculus [22] = assay: Iron chelating activity in iron-overloaded BDF1 mouse assessed as iron level in liver at 100 mg/kg, ip treated from day 8 to 13 after erythrocyte suspension injection on day 1, 3 and 5 by atomic absorption spectroscopic analysis; type: functional; conditions: route intraperitoneal; how it was run: as §2
[23] = Binding affinity to FeSO4 assessed as stability constant at pH 7.4 after 1 hr; type: physicochemical; conditions: pH 7.4, 1 h; how it was run: as §3
Mus musculus [24] = assay: Iron chelating activity in iron-overloaded BDF1 mouse assessed as transferrin saturation at 50 mg/kg, ip treated from day 8 to 13 after erythrocyte suspension injection on day 1, 3 and 5 relative to control; type: functional; conditions: route intraperitoneal; how it was run: as §1
Mus musculus [25] = assay: Iron chelating activity in iron-overloaded BDF1 mouse assessed as transferrin saturation at 100 mg/kg, ip treated from day 8 to 13 after erythrocyte suspension injection on day 1, 3 and 5 relative to control; type: functional; conditions: route intraperitoneal; how it was run: as §1
Mus musculus [26] = assay: Iron chelating activity in iron-overloaded BDF1 mouse assessed as iron level in heart at 100 mg/kg, ip treated from day 8 to 13 after erythrocyte suspension injection on day 1, 3 and 5 by atomic absorption spectroscopic analysis; type: functional; conditions: route intraperitoneal; how it was run: as §2
Mus musculus [27] = assay: Iron chelating activity in iron-overloaded BDF1 mouse assessed as iron level in spleen at 50 mg/kg, ip treated from day 8 to 13 after erythrocyte suspension injection on day 1, 3 and 5 by atomic absorption spectroscopic analysis; type: functional; conditions: route intraperitoneal; how it was run: as §2
Mus musculus [28] = assay: Iron chelating activity in iron-overloaded BDF1 mouse assessed as daily urinary iron level at 100 mg/kg, ip treated from day 8 to 13 after erythrocyte suspension injection on day 1, 3 and 5 by atomic absorption spectroscopic analysis; type: functional, Urine; conditions: route intraperitoneal
Mus musculus [29] = assay: Iron chelating activity in iron-overloaded BDF1 mouse assessed as iron level in heart at 50 mg/kg, ip treated from day 8 to 13 after erythrocyte suspension injection on day 1, 3 and 5 by atomic absorption spectroscopic analysis; type: functional; conditions: route intraperitoneal; how it was run: as §2
Mus musculus [30] = assay: Iron chelating activity in iron-overloaded BDF1 mouse assessed as iron level in lung at 100 mg/kg, ip treated from day 8 to 13 after erythrocyte suspension injection on day 1, 3 and 5 by atomic absorption spectroscopic analysis; type: functional; conditions: route intraperitoneal; how it was run: as §2
[31] = Binding affinity to Fe(NO3)3 assessed as stability constant at pH 7.4 after 1 hr; conditions: pH 7.4, 1 h
[32] = Binding affinity to Fe(NO3)3 assessed as stability constant; type: physicochemical
How it was run: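 Minimum stability constant and stoichiometry were found by continuous variation (Job plot). Metal and ligand solutions stood 1 h and were then diluted with 50 mM barbital buffer (pH 7.4) containing 0.100 M KNO3. Visible absorbance at λmax was read at several times to confirm equilibrium. Absorbance was plotted against metal/(metal + ligand).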

Mus musculus [33] = assay: Iron chelating activity in iron-overloaded BDF1 mouse assessed as iron level in heart at 125 mg/kg, ip treated from day 8 to 13 after erythrocyte suspension injection on day 1, 3 and 5 by atomic absorption spectroscopic analysis; type: functional; conditions: route intraperitoneal; how it was run: as §2
Mus musculus [34] = assay: Iron chelating activity in iron-overloaded BDF1 mouse assessed as transferrin saturation at 125 mg/kg, ip treated from day 8 to 13 after erythrocyte suspension injection on day 1, 3 and 5 relative to control; type: functional; conditions: route intraperitoneal; how it was run: as §1
Mus musculus [35] = assay: Iron chelating activity in iron-overloaded BDF1 mouse assessed as iron level in liver at 125 mg/kg, ip treated from day 8 to 13 after erythrocyte suspension injection on day 1, 3 and 5 by atomic absorption spectroscopic analysis; type: functional; conditions: route intraperitoneal; how it was run: as §2
Mus musculus [36] = assay: Iron chelating activity in iron-overloaded BDF1 mouse assessed as iron level in lung at 125 mg/kg, ip treated from day 8 to 13 after erythrocyte suspension injection on day 1, 3 and 5 by atomic absorption spectroscopic analysis; type: functional; conditions: route intraperitoneal; how it was run: as §2
Mus musculus [37] = assay: Iron chelating activity in iron-overloaded BDF1 mouse assessed as iron level in spleen at 125 mg/kg, ip treated from day 8 to 13 after erythrocyte suspension injection on day 1, 3 and 5 by atomic absorption spectroscopic analysis; type: functional; conditions: route intraperitoneal; how it was run: as §2
Mus musculus [38] = assay: Iron chelating activity in iron-overloaded BDF1 mouse assessed as daily urinary iron level at 125 mg/kg, ip treated from day 8 to 13 after erythrocyte suspension injection on day 1, 3 and 5 by atomic absorption spectroscopic analysis; type: functional, Urine; conditions: route intraperitoneal

Row | SMILES | Activity (Mus musculus [1]) | Activity (Mus musculus [2]) | Activity (Mus musculus [3]) | Activity (Mus musculus [4]) | Activity (Mus musculus [5]) | Activity (Mus musculus [6]) | Activity (Mus musculus [8]) | Activity (Mus musculus [9]) | Activity [10] | Activity [11] | Activity (Mus musculus [12]) | Activity (Mus musculus [14]) | Activity (Mus musculus [15]) | Activity (Mus musculus [16]) | Activity [23] | Activity [32] | other results
1 | S=C([S-])N/N=C/c1cnccn1.[Na+] | 51% | 10.6 µg | 1.4 µg | 8.5 µg | 193 µg | 14.8 µg | 18.6 µg | 17.7 µg | 48.8 µM | 0.4% | 14 µg | 27% | 176 µg | 5.5 µg | – | – | Activity [7]: > 17; Activity [13]: > 25
2 | N/C(S)=N/N=C/c1ccccn1 | – | – | – | – | – | – | – | – | – | 0.3% | – | – | – | – | – | – | –
3 | C(=N\Nc1cnccn1)/c1cnccn1 | – | – | – | – | – | – | – | – | < 1 µM | 0.1% | – | – | – | – | 16.4 | – | Activity (Mus musculus [17]): 174 µg; Activity (Mus musculus [18]): 14.6 µg; Activity (Mus musculus [19]): 14.9 µg; Activity (Mus musculus [20]): 3.4 µg; Activity [21]: > 27; Activity (Mus musculus [22]): 164 µg; Activity (Mus musculus [24]): 44%; Activity (Mus musculus [25]): 38%; Activity (Mus musculus [26]): 7.6 µg; Activity (Mus musculus [27]): 16.4 µg; Activity (Mus musculus [28]): 4.9 µg; Activity (Mus musculus [29]): 7.4 µg; Activity (Mus musculus [30]): 12.8 µg
4 | NC(=S)N/N=C/c1cnccn1 | 58% | 9.4 µg | 1.1 µg | 9.2 µg | 171 µg | 15.4 µg | 14.6 µg | 16.1 µg | 1.4 µM | 0.3% | 16.7 µg | 44% | 156 µg | 1.1 µg | > 17 | – | Activity [31]: > 25
5 | O=c1cccccc1O [TROPOLONE] | – | – | – | – | – | – | – | – | 4.1 µM | 19.7% | – | – | – | – | – | 10.5 | –
6 | CC(=O)N(O)CCCCCNC(=O)CCC(=O)N(O)CCCCCNC(=O)CCC(=O)N(O)CCCCCN [DEFEROXAMINE] | – | – | – | – | – | – | – | – | 25.2 µM | 1% | – | – | – | – | – | 30.6 | Activity (Mus musculus [33]): 9.4 µg; Activity (Mus musculus [34]): 75%; Activity (Mus musculus [35]): 132 µg; Activity (Mus musculus [36]): 16.4 µg; Activity (Mus musculus [37]): 19.2 µg; Activity (Mus musculus [38]): 3 µg

Reference: ChEMBL document CHEMBL3244186, “Synthesis and evaluation of the thiosemicarbazone, dithiocarbazonate, and 2'-pyrazinylhydrazone of pyrazinecarboxaldehyde as agents for the treatment of iron overload” (J Med Chem, 1979)
